Data as given in the RNAGym collection of RNA variant scans (doi:10.1002/anie.201605470).

B1: Osa-1-4 twister ribozyme (parent)
chain: CCGCCUAACACUGCCAAUGCCGGUCCCAAGCCCGGAUAAAAGUGGAGGGGGCGG

Variants of: B1
Assay: self-cleavage, relative activity (ratio to wild type); higher = more cleavage; co-transcriptional
Summary of the method: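 The 48 positions downstream of the cleavage site in a 54-nucleotide Oryza sativa twister ribozyme template were synthesised at 97 % wild-type base and 1 % of each other base. The template was transcribed in vitro at 37 °C for 2 h, with self-cleavage allowed during transcription. Reads with or without upstream sequence after deep sequencing marked cleavage status, and relative activity is fraction cleaved normalised to wild type.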

Row | Variant | self-cleavage
1 | C20G U18C | 0.2
2 | C20G U18A | 0.13
3 | C20G U18G | 0.09
4 | C21A C52A | 0.31
5 | C21A C52U | 0.86
6 | C21A C52G | 0.54
7 | C20U C31U | 0.92
8 | C20U C31A | 0.05
9 | C20U C31G | 0.15
10 | C21A G35C | 0.06
11 | C21A G35U | 0.44
12 | C21A G35A | 0.87
13 | C21A U18A | 0.83
14 | C21A U18C | 0.82
15 | C21A U18G | 0.6
16 | C21G G19A | 0.05
17 | C21G G19C | 0.02
18 | C21G G19U | 0.03
19 | C20U C9G | 0.73
20 | C20U C9A | 0.38
21 | C20U C9U | 0.68
22 | C21A C33U | 0.07
23 | C21A C33G | 0.03
24 | C21A C33A | 0.09

Row | Variant | self-cleavage
25 | C20G C32U | 0.03
26 | C20G C32G | 0.06
27 | C20G C32A | 0.03
28 | C21G G35U | 0.06
29 | C21G G35A | 0.08
30 | C21G G35C | 0.03
31 | C21A U12C | 0.14
32 | C21A U12A | 0.18
33 | C21A U12G | 0.12
34 | C21A U37A | 0.92
35 | C21A U37G | 0.94
36 | C21A U37C | 0.78
37 | C21G C52U | 0.1
38 | C21G C52A | 0.1
39 | C21G C52G | 0.18
40 | C20G G47A | 0.05
41 | C20G G47C | 0.04
42 | C20G G47U | 0.03
43 | C20U G48U | 0.1
44 | C20U G48C | 0.1
45 | C20U G48A | 0.1
46 | C21A G47C | 0.05
47 | C21A G47A | 0.07
48 | C21A G47U | 0.07

Row | Variant | self-cleavage
49 | C21G C26A | 0.02
50 | C21G C26G | 0.05
51 | C21G C26U | 0.06
52 | C21G C31U | 0.05
53 | C21G C31G | 0.06
54 | C21G C31A | 0.02
55 | C20G U37G | 0.19
56 | C20G U37A | 0.2
57 | C20G U37C | 0.19
58 | C20U U12C | 0.49
59 | C20U U12G | 0.46
60 | C20U U12A | 0.83
61 | C21G G23C | 0.03
62 | C21G G23U | 0.07
63 | C21G G23A | 0.07
64 | C20G G35U | 0.27
65 | C20G G35C | 0.28
66 | C20G G35A | 0.27
67 | C20G C52G | 0.11
68 | C20G C52A | 0.08
69 | C20G C52U | 0.17
70 | C20G G23U | 0.04
71 | C20G G23A | 0.06
72 | C20G G23C | 0.04

Row | Variant | self-cleavage
73 | C21A U24C | 0.06
74 | C21A U24A | 0.07
75 | C21A U24G | 0.06
76 | C21G C25G | 0.03
77 | C21G C25U | 0.05
78 | C21G C25A | 0.04
79 | C21A G53U | 0.11
80 | C21A G53C | 0.06
81 | C21A G53A | 0.19
82 | C20G | 0.2
83 | C20U | 0.97
84 | C20U G13C | 0.02
85 | C20U G13U | 0.04
86 | C20U G13A | 0.15
87 | C21A C32G | 0.09
88 | C21A C32U | 0.07
89 | C21A C32A | 0.08
90 | C21A G54A | 0.29
91 | C21A G54U | 0.59
92 | C21A G54C | 0.32
93 | C20G G34C | 0.08
94 | C20G G34U | 0.06
95 | C20G G34A | 0.08
96 | C21A G23C | 0.03

Row | Variant | self-cleavage
97 | C21A G23A | 0.07
98 | C21A G23U | 0.04
99 | C21A G49U | 0.06
100 | C21A G49A | 0.07
101 | C21A G49C | 0.05
102 | C21G | 0.08
103 | C21A | 0.93
104 | C20U C33A | 0.11
105 | C20U C33G | 0.07
106 | C20U C33U | 0.77
107 | C20U U37A | 0.96
108 | C20U U37C | 1.02
109 | C20U U37G | 1.04
110 | C20G U43A | 0.07
111 | C20G U43G | 0.09
112 | C20G U43C | 0.07
113 | C21A G42C | 0.07
114 | C21A G42A | 0.1
115 | C21A G42U | 0.05
116 | C21G G34C | 0.83
117 | C21G G34U | 0.89
118 | C21G G34A | 0.3
119 | C20G G19A | 0.41
120 | C20G G19U | 0.37

Row | Variant | self-cleavage
121 | C20G G19C | 0.17
122 | C20U U24A | 0.44
123 | C20U U24G | 0.08
124 | C20U U24C | 0.38
125 | C20U C26A | 0.08
126 | C20U C26G | 0.24
127 | C20U C26U | 0.92
128 | C20U C27G | 0.08
129 | C20U C27U | 0.26
130 | C20U C27A | 0.23
131 | C20G G44U | 0.07
132 | C20G G44C | 0.06
133 | C20G G44A | 0.08
134 | C20G G42C | 0.04
135 | C20G G42U | 0.02
136 | C20G G42A | 0.07
137 | C21A U43G | 0.1
138 | C21A U43C | 0.11
139 | C21A U43A | 0.09
140 | C20U G35C | 0.93
141 | C20U G35U | 1
142 | C20U G35A | 1
143 | C20U G45A | 0.35
144 | C20U G45U | 0.14

Row | Variant | self-cleavage
145 | C20U G45C | 0.06
146 | C20U G50A | 0.92
147 | C20U G50C | 0.87
148 | C20U G50U | 0.95
149 | C21A G13A | 0.07
150 | C21A G13U | 0.04
151 | C21A G13C | 0.03
152 | C21G G22U | 0.5
153 | C21G G22C | 0.16
154 | C21G G22A | 0.49
155 | C20U G34U | 0.82
156 | C20U G34C | 0.31
157 | C20U G34A | 0.95
158 | C21A G48U | 0.05
159 | C21A G48A | 0.06
160 | C21A G48C | 0.07
161 | C20U C25U | 0.9
162 | C20U C25G | 0.15
163 | C20U C25A | 0.17
164 | C20A U24C | 0.17
165 | C20A U24A | 0.37
166 | C20A U24G | 0.06
167 | C20U G49U | 0.13
